PubChem BioAssay
Active and inactive are the calls of the source.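 How the source made its calls, unless noted: active means inhibition of the reporter signal at or above 50%; inactive means inhibition below 50%.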

Columns and labels:
[1] = inhibitors of TNFa-induced NFkB p65 translocation, primary screen, imaging, HUVEC, MLSMR starter and 10KST1 sets (AID 438;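 active means inhibition above 20% together with a positive visual image hit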;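 further: compound added about 3h40 before a 20 min TNFalpha stimulation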;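 on inhibition: signal is the nuclear over cytoplasmic p65 intensity ratio per well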); conditions: HUVEC TNFa-induced p65 nuclear translocation; cell count: measured here: nuclei count (cytotoxicity indicator), at 2.08 µM; inhibition: at 2 µM, stronger effect = higher value, 0% TNFa-plus-vehicle, 100% no-TNFa wells
[2] = reduction of polyQ htt aggregates in cells – imaging, exon1htt(103Q)mCFP cells, high-content imaging, primary screen (AID 483;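 active means visual image review flags a hit and inhibition of aggregation exceeds 20%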;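 further: compound exposure lasted 3 days before fixation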;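 on nuclei count: percent of the per-plate median nuclei count of sample wells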); conditions: exon1htt(103Q)mCFP cell line, aggregate imaging, at 2 µM; inhibition of aggregation: stronger effect = higher value; nuclei count: measured here: cell count, toxicity
[3] = endothelial E-selectin expression blockers – imaging, HUVEC, immunofluorescence, MLSMR starter and 10KST1 sets, primary screen (AID 487;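 active means visually confirmed hit in the image check and inhibition above 20%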;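 on inhibition: signal is fraction of cell area covered by stained E-selectin grains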;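 on nuclei count: 100% = median nuclei count of all wells on the same plate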); conditions: HUVEC TNFalpha-induced E-selectin immunofluorescence imaging, at 2 µM; inhibition: stronger effect = higher value; nuclei count: measured here: cell number, toxicity
[4] = biological target: Voltage-gated potassium channel subunit beta-2 (Rattus norvegicus) (UniProt P62483); assay: inhibitors of rat Kvbeta2 reductase activity – biochemical, NADPH fluorescence, primary screen (AID 622;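 active means fluorescence slope higher than the sample average by over 3 SD, cut at about -0.22 in these data, passing the limit was not always enough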;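 further: slope of raw intensity against log time taken from 70 to 1610 s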); conditions: recombinant KvBeta, 4-cyanobenzaldehyde reduction, at 10 µM, stronger effect = higher value
[5] = biological target: Voltage-gated potassium channel subunit beta-2 (Rattus norvegicus) (UniProt P62483); assay: enhancers of rat Kvbeta2 NADPH turnover – biochemical, NADPH fluorescence, primary screen (AID 623;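 active means NADPH fluorescence slope more negative than the mean of all samples by about 3 SD, 99.7% confidence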;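 further: fluorescence intensity change per second fitted from 20 to 320 s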); conditions: Recombinant KvBeta, NADPH fluorescence decrease slope, 10 min; at 10 µM; stronger effect = lower value
[6] = biological target: Alpha-2C adrenergic receptor (Homo sapiens) (UniProt P18825); assay: compounds altering alpha2C-coupled GIRK flux – cell-based, HEK293 alpha2C/GIRK1/2, thallium flux, primary screen (AID 624;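 active means fluorescence slope after compound addition differing from the mean of all screened samples at 99.7% confidence, in either direction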;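 further: slope of fluorescence ratio to pre-addition baseline per second over 15 to 24 s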); conditions: thallium flux BTC fluorescence, at 10 µM, actives lie on both sides
[7] = inhibitors of larval lipid processing in zebrafish, primary screen, whole organism, PED6 fluorescence, gall bladder and intestine (AID 686;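 active means a full or partial loss of lipid-probe fluorescence in the fish gall bladder, intestine or both, judged by eye; inactive means no fluorescence loss, or compound toxic to the fish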;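 further: larvae 5 to 7 days old with five fish per well; signal comes from phospholipase A2 cleavage of quenched PED6 carried via bile; overnight exposure to compound and PED6 before scoring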); conditions: Zebrafish larvae PED6 lipid processing, fluorescence scoring; screened at 20 µM (by protocol)
Procedure, shortened: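 system = live zebrafish larvae aged 5-7 days, whole organism | probe or stimulus = ingested quenched lipid PED6 at 100 nM | doses = 20 µM single dose | timing = overnight exposure | detection = fluorescence microscopy with visual scoring of gall bladder and intestine | read-out = visual per-well fluorescence inhibition score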

[8] = blockers of RIG-like receptor reporter activation – cell-based, Sendai virus stimulus, luciferase, 10K MLSCN set, TLR/RLR signaling modifier project, primary screen (AID 602276;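 active means inhibition at or above 50% at 10 µM; inactive means inhibition below 50%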;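 further: firefly luciferase from ISG56 promoter only with Renilla not read in this screen; 0% = Sendai virus plus DMSO and 100% = medium plus DMSO without virus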); conditions: HEK293 RL24 IRF3 luciferase reporter, at 10 µM, stronger effect = higher value
[9] = TLR3 IRF3 reporter activation blockers – cell-based, poly I:C stimulus, luciferase, 10K MLSCN set, primary screen (AID 602277); conditions: HEK293-TLR3 RL24 IRF3 luciferase reporter, at 10 µM, stronger effect = higher value
[10] = biological target: Muscarinic acetylcholine receptor M4 (Homo sapiens) (UniProt P08173); assay: M4-linked GIRK flux change, two-sided – cell-based, HEK293 M4/GIRK, thallium flux, BTC-AM, M4 allosteric agonist project, primary screen (AID 625;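 active means fluorescence slope after compound addition differing from the mean of all tested samples at 99.7% confidence, mostly higher but some lower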;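 further: thallium influx through GIRK channels coupled to M4 in HEK293 cells with BTC-AM dye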); conditions: at 10 µM, actives lie on both sides
Procedure, shortened: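 Material – HEK293 cells with M4 receptor and GIRK channels · Buffer or medium – pH 7.3 thallium assay buffer · Doses – one dose, 10 µM final · Timing – cells overnight at 37 °C, BTC-AM loading 1 h, reads 2 min total · Measured by – kinetic fluorescence with BTC-AM dye · Controls – carbachol and DMSO controls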

Muscarinic acetylcholine receptor M4 (Homo sapiens), sequence (P08173 whole entry, looked up): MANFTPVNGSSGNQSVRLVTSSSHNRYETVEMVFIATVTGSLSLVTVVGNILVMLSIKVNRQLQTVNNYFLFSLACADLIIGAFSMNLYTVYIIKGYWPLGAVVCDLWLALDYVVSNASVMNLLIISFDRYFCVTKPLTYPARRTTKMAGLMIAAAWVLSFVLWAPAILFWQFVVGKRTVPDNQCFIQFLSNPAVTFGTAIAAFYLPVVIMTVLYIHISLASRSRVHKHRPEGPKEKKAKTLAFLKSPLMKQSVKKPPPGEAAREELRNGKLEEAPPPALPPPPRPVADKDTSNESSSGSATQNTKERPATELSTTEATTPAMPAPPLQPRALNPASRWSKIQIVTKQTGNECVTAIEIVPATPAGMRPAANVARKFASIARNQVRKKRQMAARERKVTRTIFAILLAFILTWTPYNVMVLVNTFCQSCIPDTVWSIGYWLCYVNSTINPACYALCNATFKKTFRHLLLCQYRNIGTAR
Alpha-2C adrenergic receptor (Homo sapiens), sequence (P18825 whole entry, looked up): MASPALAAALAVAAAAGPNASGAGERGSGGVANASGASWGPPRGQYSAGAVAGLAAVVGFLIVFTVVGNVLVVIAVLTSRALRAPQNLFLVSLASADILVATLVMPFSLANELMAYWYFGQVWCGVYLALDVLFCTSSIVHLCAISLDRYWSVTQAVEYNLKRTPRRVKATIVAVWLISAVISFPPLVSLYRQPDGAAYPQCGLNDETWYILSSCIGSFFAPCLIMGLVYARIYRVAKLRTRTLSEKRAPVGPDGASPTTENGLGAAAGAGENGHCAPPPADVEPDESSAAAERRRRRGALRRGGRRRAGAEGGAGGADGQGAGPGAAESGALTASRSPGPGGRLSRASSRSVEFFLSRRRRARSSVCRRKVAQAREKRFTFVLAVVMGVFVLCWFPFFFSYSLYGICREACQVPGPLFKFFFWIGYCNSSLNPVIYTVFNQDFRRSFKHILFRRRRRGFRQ
Voltage-gated potassium channel subunit beta-2 (Rattus norvegicus), sequence (P62483 whole entry, looked up): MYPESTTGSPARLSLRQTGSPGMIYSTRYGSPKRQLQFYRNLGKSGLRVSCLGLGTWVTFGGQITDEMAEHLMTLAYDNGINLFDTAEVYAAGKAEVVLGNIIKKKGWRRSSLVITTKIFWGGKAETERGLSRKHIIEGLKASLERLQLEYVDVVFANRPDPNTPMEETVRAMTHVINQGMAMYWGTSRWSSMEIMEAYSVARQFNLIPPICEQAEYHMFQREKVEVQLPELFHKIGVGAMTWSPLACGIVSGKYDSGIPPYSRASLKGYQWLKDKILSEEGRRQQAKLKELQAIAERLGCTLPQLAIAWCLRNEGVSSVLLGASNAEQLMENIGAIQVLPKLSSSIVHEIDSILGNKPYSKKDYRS

Row | SMILES | cell count [1] | inhibition [1] | inhibition of aggregation [2] | nuclei count [2] | inhibition [3] | nuclei count [3] | fluorescence slope [4] | NADPH fluorescence slope [5] | slope [6] | outcome [7] | inhibition [8] | inhibition [9] | fluorescence slope [10]
1 | Cc1nc2ccccc2c(=O)n1NC(=O)Nc1ccccc1 | 592 | 0% (inactive) | 17.7% (inactive) | 83.8% | -41.3% (inactive) | 97.5% | -0.359 (inactive) | -2.7e-05 (inactive) | 0.00703 (inactive) | inactive | 12.6% (inactive) | -4.39% (inactive) | 
2 | CCNc1ccc(S(=O)(=O)C(F)(F)F)cc1NC(=O)C12CCC(CC1)C2 | 380 | 2.5% (inactive) | -4.3% (inactive) | 108% | -30.6% (inactive) | 101% | -0.481 (inactive) | -3.1e-05 (inactive) | 0.0047 (inactive) | inactive | -90% (inactive) | 99.7% (active) | 
3 | O=C(CSc1nc2ccccc2[nH]1)N1CCCCC1 | 433 | 0.5% (inactive) | 16% (inactive) | 102% | 13.2% (inactive) | 99.3% | -0.435 (inactive) | -3.6e-05 (inactive) | 0.00459 (inactive) | inactive | -14.8% (inactive) | -73.7% (inactive) | 
4 | O=C(CSc1nnc(-c2ccccn2)n1Cc1ccccc1)N1CCCC1 | 340 | 8.1% (inactive) | 7.9% (inactive) | 112% | 19.6% (inactive) | 97.4% | -0.365 (inactive) | -6.5e-05 (inactive) | 0.00635 (inactive) | inactive | 3.06% (inactive) | 2.57% (inactive) | 
5 | CCCC(=O)Nc1ccc(C(=O)O)cc1NC(=O)CCC | 442 | -4.3% (inactive) | -9.3% (inactive) | 104% | 39.4% (inactive) | 89.9% | -0.441 (inactive) | -5e-05 (inactive) | 0.00422 (inactive) | inactive | 12.9% (inactive) | 15.5% (inactive) | 
6 | Cc1ccc(S(=O)(=O)N2CCN(C(=O)CSc3nc4ccccc4c(=O)[nH]3)CC2)c(C)c1 | 541 | -30.9% (inactive) | -12.7% (inactive) | 113% | -13.1% (inactive) | 130% | -0.331 (inactive) | 1.8e-05 (inactive) | 0.00493 (inactive) | inactive | 8.86% (inactive) | 4.21% (inactive) | 
7 | COc1ccc(NC(=O)N2CCC(c3nc(-c4cccs4)no3)CC2)cc1 | 486 | -35.7% (inactive) | 1.4% (inactive) | 56.4% | -41.5% (inactive) | 102% | -0.36 (inactive) | -5.2e-05 (inactive) | 0.00458 (inactive) | inactive | -1.92% (inactive) | -22% (inactive) | 
8 | Cc1nnc(SCc2nnc(-c3ccccc3Br)o2)n1-c1ccccc1 | 730 | 14.5% (inactive) | 38.5% (inactive) | 87.5% | -59.5% (inactive) | 93.8% | -0.455 (inactive) | -4e-05 (inactive) | 0.00597 (inactive) | inactive | 6.33% (inactive) | 8.93% (inactive) | 
9 | CC(=O)c1ccc(N2CCN(C(=O)c3cc(C)on3)CC2)cc1 | 319 | 0% (inactive) | 18.7% (inactive) | 102% | 40.6% (inactive) | 80.7% | -0.465 (inactive) | -4.5e-05 (inactive) | 0.00513 (inactive) | inactive | 2.68% (inactive) | -0.354% (inactive) | 
10 | CC(C)n1nnnc1SCC(=O)Nc1ccccc1N1CCOCC1 | 539 | -8% (inactive) | -6.6% (inactive) | 104% | -38.2% (inactive) | 112% | -0.451 (inactive) | -6.8e-05 (inactive) | 0.00614 (inactive) | inactive | 10.2% (inactive) | 11.6% (inactive) | 
11 | Cc1ccc(N2CC(C(=O)Nc3nnc(C)s3)CC2=O)cc1 (centres undefined) | 622 | 0% (inactive) | -10.8% (inactive) | 95.6% | 21.8% (inactive) | 103% | -0.542 (inactive) | -3e-05 (inactive) |  |  | 18.6% (inactive) | 14.5% (inactive) | 0.00498 (inactive)
12 | CCn1nnc(NC(=O)c2cc3ccccc3o2)n1 | 332 | 0.5% (inactive) | 7.1% (inactive) | 87.2% | -51% (inactive) | 102% | -0.297 (inactive) | -7.3e-06 (inactive) |  |  | -50.7% (inactive) | -120% (inactive) | 0.00628 (inactive)
13 | Cc1nc2c3cnn(-c4ccccc4)c3ncn2n1 | 470 | 1.7% (inactive) | -9.9% (inactive) | 105% | -62.2% (inactive) | 108% | -0.406 (inactive) | 8.7e-05 (inactive) |  |  | -1.03% (inactive) | -18.2% (inactive) | 0.00848 (inactive)
14 | C=CS(=O)(=O)c1ccc(Oc2ccc(S(=O)(=O)C=C)cc2)cc1 | 378 | 70.2% (active) | -3.2% (inactive) | 80.8% | 104% (active) | 121% | -0.5 (inactive) | -2.6e-05 (inactive) |  |  | 14.1% (inactive) | 98.2% (active) | 0.00487 (inactive)
15 | O=C(Nc1ccccc1C(=O)N1CCOCC1)c1ccncc1 | 389 | 0.7% (inactive) | 5.4% (inactive) | 107% | -97.8% (inactive) | 105% | -0.579 (inactive) | -3.8e-05 (inactive) |  |  | 5.72% (inactive) | 17.1% (inactive) | 0.00647 (inactive)
16 | Cc1cccc2cc(CN(Cc3nnnn3Cc3ccccc3)C3CCCC3)c(=O)[nH]c12 | 561 | -9% (inactive) | -39.5% (inactive) | 76.4% | -35.7% (inactive) | 111% | -0.483 (inactive) | -0.00011 (inactive) |  |  | 14.3% (inactive) | 15% (inactive) | 0.00509 (inactive)
17 | COc1ccc(-c2cc(C(=O)N3CCN(Cc4ccccc4)CC3)no2)cc1OC | 463 | -23% (inactive) | -5.8% (inactive) | 106% | -36% (inactive) | 112% | -0.318 (inactive) | -6.6e-05 (inactive) |  |  | 8.32% (inactive) | 12.9% (inactive) | 0.00627 (inactive)
18 | O=C(Cc1ccccc1)Nc1nnc(-c2cccs2)s1 | 373 | -5.4% (inactive) | -3.5% (inactive) | 115% | -11.8% (inactive) | 130% | -0.521 (inactive) | -1.2e-05 (inactive) |  |  | 7.41% (inactive) | -69.9% (inactive) | 0.00894 (inactive)
19 | CCOC(=O)c1sc(NC(=O)CNC(=O)Cn2cnc3sc(C)c(C)c3c2=O)nc1C | 260 | 12.2% (inactive) | -12.7% (inactive) | 112% | -61.8% (inactive) | 109% | -0.565 (inactive) | -1.6e-06 (inactive) |  |  | 16.7% (inactive) | 24.7% (inactive) | 0.00606 (inactive)
20 | CCN(CCO)C1CC(=O)N(c2ccccc2C)C1=O (centres undefined) | 486 | 7.7% (inactive) | 12.4% (inactive) | 104% | -126% (inactive) | 145% | -0.321 (inactive) | -3.6e-05 (inactive) |  |  | 4.48% (inactive) | 13% (inactive) | 0.00663 (inactive)
21 | Cc1ccc2cc(C(c3nnnn3C3CCCC3)N3CCN(c4ccc(F)cc4)CC3)c(=O)[nH]c2c1 (centres undefined) | 586 | 7.2% (inactive) | -4.3% (inactive) | 99.8% | -31.9% (inactive) | 130% | -0.372 (inactive) | -4.7e-05 (inactive) | 0.00624 (inactive) | inactive; toxic | 23.2% (inactive) | 34.2% (inactive) | 
22 | Cc1cc(C)n(Cc2nc3ccccc3n2C)n1 | 451 | 7% (inactive) | 4% (inactive) | 100% | -24.9% (inactive) | 119% | -0.577 (inactive) | -3.2e-05 (inactive) |  |  | 4.33% (inactive) | 36.3% (inactive) | 0.0071 (inactive)
23 | O=C(Nc1ccc2oc(-c3ccncc3)nc2c1)c1cccs1 | 159 | 108% (active) | -8.6% (inactive) | 103% | 14.7% (inactive) | 113% | -0.346 (inactive) | -0.000115 (inactive) |  |  | -55.9% (inactive) | -120% (inactive) | 0.00345 (inactive)
24 | CCN(Cc1nc2ccccc2c(=O)[nH]1)Cc1nc2cc(OC)c(OC)cc2c(=O)[nH]1 | 403 | -19.9% (inactive) | 0% (inactive) | 113% | -17.4% (inactive) | 144% | -0.324 (inactive) | -3.7e-06 (inactive) |  |  | -12.7% (inactive) | -12.6% (inactive) | 0.00825 (inactive)
25 | CCN(c1ccc(OC)cc1)S(=O)(=O)c1ccc2c(c1)CCN2C(=O)CCC(=O)O | 625 | 8.3% (inactive) | -38.2% (inactive) | 92.1% | -35.6% (inactive) | 115% | -0.454 (inactive) | 2.3e-05 (inactive) |  |  | 14.1% (inactive) | 20.9% (inactive) | 0.00631 (inactive)
26 | Cc1noc(C)c1S(=O)(=O)N1CCC(C(=O)N2CCN(Cc3ccc4c(c3)OCO4)CC2)CC1 | 721 | -6.9% (inactive) | 8.9% (inactive) | 107% | -40.5% (inactive) | 103% | -0.498 (inactive) | 1.3e-06 (inactive) |  |  | 13.4% (inactive) | 17.8% (inactive) | 0.00556 (inactive)
27 | CCOC(=O)c1c(NC(=O)CSc2nc3c(c(=O)n(C)c(=O)n3C)n2C(C)C)sc(C)c1C | 547 | 1.2% (inactive) | 17.1% (inactive) | 110% | 26.4% (inactive) | 82.3% | -0.564 (inactive) | -2.9e-05 (inactive) |  |  | 18% (inactive) | 20.6% (inactive) | 0.00617 (inactive)
28 | CC(=O)c1cccc(NC(=O)N2C3CCC2CC(O)(c2cccnc2)C3)c1 (centres undefined) | 602 | 9.7% (inactive) | -21.4% (inactive) | 104% | -27.6% (inactive) | 106% | -0.259 (inactive) | 3.9e-06 (inactive) |  |  | -7.02% (inactive) | 16.5% (inactive) | 0.0059 (inactive)
